Ends that are not written are not given here.
Columns and labels:
PMN = conditions: cited from earlier work; for effect on PMN apoptosis: ref [6]–[9]
[1] = biological target: recombinant purified β2 subunit (Homo sapiens, UniProt P05107); test: Solid-phase binding to purified β2 subunit; conditions: for recognition by individual integrin subunits (in words): solid-phase binding, αM versus β2
In short: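 Purified recombinant αMβ2, αM or β2 (from HEK293 lines) was coated overnight at 4°C in TBS with 10 mM n-octyl-β-D-glucopyranoside and postcoated with 0.5% PVP for 1 h at 37°C. Biotinylated Plg or Ang(1–4) (0–10 μM) was bound for 2 h at 37°C in the same buffer plus 1 mM CaCl₂/MgCl₂. Binding was detected with alkaline phosphatase–avidin and pNPP at A405. Kd came from a one-site binding fit.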

human PMNs = conditions: 16 h
Bax [2] = test: Bax cleavage in PMN lysates, Western blot; type: cell-based, human; conditions: PMN lysate, 16 h; proteins 1 μM, peptides 100 μM; six donors
caspase-8 [3] = test: Caspase-8 cleavage in PMN lysates, Western blot; type: cell-based, human; conditions: PMN lysate, 16 h; proteins 1 μM, peptides 100 μM; six donors
caspase-3 [4] = test: Caspase-3 cleavage in PMN lysates, Western blot; type: cell-based, human; conditions: PMN lysate, 16 h; proteins 1 μM, peptides 100 μM; six donors
Akt [5] = test: Akt phosphorylation in PMNs, Western blot; type: cell-based, human; conditions: PMN stimulated with 1 nM PMA, 30 min, 37 °C; proteins 1 μM, peptides 100 μM
In short: (§1)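 Human PMNs stimulated with 1 nM PMA were incubated with ligands for 30 min at 37°C in HBSS with 1 mM CaCl₂, 1 mM MgCl₂, 0.1% BSA, pH 7.4. Cells were lysed in ice-cold Tris/EDTA/detergent buffer with phosphatase and protease inhibitors. Equal protein was immunoblotted for phospho- and total Akt or ERK1/2, with actin. Inhibition arm: 20 min pretreatment at 37°C with 10 μM Akt inhibitor, 50 μM PD98059, 50 nM NIF, or F(ab′)₂ anti-αM or anti-MHC-1 (20 μg/ml), then 1 μM Plg.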

αMβ2 = αMβ2 clustering on PMNs, fluorescence microscopy; type: cell-based, human; conditions: 4 h, 37 °C; proteins 1 μM, peptides 100 μM; anti-αM OKMI staining; four donors
In short: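 Human PMNs were exposed to ligands (proteins 1 μM, peptides 100 μM) for 4 h at 37°C, or to 1 μM Plg together with clustering inhibitors at the final concentrations used in apoptosis assays. Cells were fixed in 4% paraformaldehyde and stained with anti-αM mAb OKMI plus Alexa 488 goat anti-mouse IgG. They were cytospun, mounted and imaged by fluorescence microscopy (×40/0.7 NA); PMNs came from four donors.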

αMβ2 on K562 cells = test: Soluble ligand binding to K562 cells expressing αMβ2, FACS; parameters: species or system human; conditions: 40 min, 37 °C
In short: (§2)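 Transiently transfected K562 cells were incubated with soluble Alexa 488-labelled Plg or Ang(1–4) for 40 min at 37°C in HBSS containing 1 mM CaCl₂ and 1 mM MgCl₂. Cells were washed twice and bound ligand was quantified by FACS; three independent experiments. For inhibition, cells were pretreated for 20 min at 37°C with function-blocking anti-αM or anti-β2 mAbs (20 μg/ml) or NIF (20 nM).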

αM subunit on K562 cells = test: Soluble ligand binding to K562 cells expressing αM, FACS; parameters: species or system human; conditions: 40 min, 37 °C
In short: as §2

β2 subunit on K562 cells = test: Soluble ligand binding to K562 cells expressing β2, FACS; parameters: species or system human; conditions: 40 min, 37 °C
In short: as §2

[6] = system: mock-transfected K562 cells; test: Apoptosis of mock-transfected K562 cells, annexin V, FACS; type: cell-based, human; conditions: 16 h, 37 °C; proteins 1 μM, peptides 100 μM; no ligand 81 ± 8; mean ± SEM, n = 5
Bax [7] = test: Bax cleavage in K562 cell lysates, Western blot; type: cell-based, human; conditions: K562 αMβ2 transfectants, 24 h, 37 °C; proteins 1 μM, peptides 100 μM
caspase-3 [8] = test: Caspase-3 cleavage in K562 cell lysates, Western blot; type: cell-based, human; conditions: K562 αMβ2 transfectants, 24 h, 37 °C; proteins 1 μM, peptides 100 μM
caspase-8 [9] = test: Caspase-8 cleavage in K562 cell lysates, Western blot; type: cell-based, human; conditions: K562 αMβ2 transfectants, 24 h, 37 °C; proteins 1 μM, peptides 100 μM
Akt [10] = test: Akt phosphorylation in transfected K562 cells, Western blot; type: cell-based, human; conditions: 37 °C; for Akt phosphorylation, αM, β2 and mock cells: K562 expressing αM or β2, or mock-transfected, 30 min; for Akt phosphorylation, αMβ2 cells: K562 expressing αMβ2, 30 min
In short: (§3)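 Transiently transfected K562 cells (αM, β2, αMβ2 or mock) were exposed to ligands for 30 min at 37°C and lysed in ice-cold buffer. Equal protein was run on SDS-PAGE and blotted with the PathScan Multiplex Western Cocktail I, then reprobed for total ERK1/2; blots shown are representative of three experiments.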

ERK1/2 [11] = test: ERK1/2 phosphorylation in transfected K562 cells, Western blot; type: cell-based, human; conditions: 37 °C; for ERK1/2 activation, αM cells: K562 expressing αM, 30 min; for ERK1/2 activation, αMβ2 cells: K562 expressing αMβ2, 30 min; for ERK1/2 phosphorylation, mock and β2 cells: K562 mock or expressing β2, 30 min
In short: as §3

ERK1/2 [12] = test: ERK1/2 phosphorylation in PMNs, Western blot; type: cell-based, human; conditions: PMN stimulated with 1 nM PMA, 30 min, 37 °C; proteins 1 μM, peptides 100 μM
In short: as §1

αMβ2 on PMN = test: Soluble Alexa 488-labeled ligand binding to PMN, FACS; parameters: species or system human; conditions: clustering inhibitor, 1 h, 37 °C, mean ± SEM, n = 3
In short: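 Human PMNs were incubated for 1 h at 37°C in HBSS/Ca²⁺/Mg²⁺ with soluble Alexa 488-labelled Plg or Fg, with or without clustering inhibitors. After two buffer washes, bound ligand was read by FACS; mean ± SEM, n = 3.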

Chain of recombinant purified β2 subunit (P05107 23-769): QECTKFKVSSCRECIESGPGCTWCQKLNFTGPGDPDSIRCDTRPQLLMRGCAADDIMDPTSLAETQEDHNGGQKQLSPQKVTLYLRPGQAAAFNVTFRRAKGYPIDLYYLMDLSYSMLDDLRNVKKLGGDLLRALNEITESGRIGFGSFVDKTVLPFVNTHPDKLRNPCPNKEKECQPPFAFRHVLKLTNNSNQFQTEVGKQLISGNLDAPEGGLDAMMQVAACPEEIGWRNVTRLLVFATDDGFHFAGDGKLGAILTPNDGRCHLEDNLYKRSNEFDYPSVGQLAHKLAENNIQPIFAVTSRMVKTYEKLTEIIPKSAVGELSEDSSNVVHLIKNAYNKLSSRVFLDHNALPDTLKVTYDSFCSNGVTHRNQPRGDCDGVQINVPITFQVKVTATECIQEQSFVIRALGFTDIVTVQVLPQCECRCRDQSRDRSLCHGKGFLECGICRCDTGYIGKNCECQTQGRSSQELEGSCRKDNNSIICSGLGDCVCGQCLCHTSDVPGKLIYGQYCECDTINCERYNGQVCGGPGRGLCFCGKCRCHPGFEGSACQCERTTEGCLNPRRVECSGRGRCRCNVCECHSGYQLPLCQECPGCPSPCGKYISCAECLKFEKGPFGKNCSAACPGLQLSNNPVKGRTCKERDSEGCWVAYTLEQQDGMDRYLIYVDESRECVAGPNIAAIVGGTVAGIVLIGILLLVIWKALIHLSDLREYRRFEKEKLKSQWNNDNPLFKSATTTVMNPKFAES

In the case of “GM-CSF: agent that promotes PMN responsiveness”, the “effect on PMN apoptosis” value (PMN) is listed as “delay PMN apoptosis”.
For “IL-8: agent that promotes PMN responsiveness”, the “effect on PMN apoptosis” value (PMN) is given as “delay PMN apoptosis”.
With KIIPFNRLTIG [P2-C] the Kd [1] was 50 nM and the “PMN early/late apoptosis (% annexin V+ cells), no inhibitor” value (human PMNs; 100 μM) was 20.1 ± 4%.
For TNF-α, the “effect on PMN death” value (PMN) is listed as “promote PMN death”.
With angiostatin [Ang(1–4)] the “22-kDa Bax fragment” value (Bax [2]) was “detected”, the caspase-8 fragment (caspase-8 [3]) was “detected” and the “18-kDa caspase-3 fragment” value (caspase-3 [4]) was “detected”. The Akt phosphorylation (Akt [5]) was “negligible”, the “αMβ2 macroclusters on PMN surface” value (αMβ2) was “did not support αMβ2 clustering” and the “recognition by individual integrin subunits (in words)” value [1] was “recognized only by the αM and not by the β2 subunit”. The “soluble ligand binding, αMβ2 cells (in words)” value (αMβ2 on K562 cells) was “bound both ligands”, the “soluble ligand binding, αM cells (in words)” value (αM subunit on K562 cells) was “bound both ligands” and the “soluble ligand binding, β2 cells (in words)” value (β2 subunit on K562 cells) was “failed to bind soluble Ang([1]– [4])”. For the same substance, the “K562 early/late apoptosis (% annexin V+ cells), mock” value [6] was 78 ± 8%, the “Bax cleavage product, αMβ2 cells” value (Bax [7]) was “present” and the “caspase-3 cleavage product, αMβ2 cells” value (caspase-3 [8]) was “present”. For the same substance, the “caspase-8 cleavage product, αMβ2 cells” value (caspase-8 [9]) was “present”, the “Akt phosphorylation, αM, β2 and mock cells” value (Akt [10]) was “failed to induce Akt activation” and the “Akt phosphorylation, αMβ2 cells” value (Akt [10]) was “failed to induce Akt activation”. For the same substance, the “ERK1/2 activation, αM cells” value (ERK1/2 [11]) was “poorly induced”, the “ERK1/2 activation, αMβ2 cells” value (ERK1/2 [11]) was “poorly induced” and the “ERK1/2 phosphorylation, mock and β2 cells” value (ERK1/2 [11]) was “poorly induced”.
In the case of fibrinogen [Fg], the “22-kDa Bax fragment” value (Bax [2]) is reported as “absent”, the caspase-8 fragment (caspase-8 [3]) is reported as “absent” and the “18-kDa caspase-3 fragment” value (caspase-3 [4]) is reported as “absent”. The Akt phosphorylation (Akt [5]) was “robust Akt phosphorylation”, the ERK1/2 activation (ERK1/2 [12]) was “induced ERK1/2 activation” and the “αMβ2 macroclusters on PMN surface” value (αMβ2) was “detected”. The “recognition by individual integrin subunits (in words)” value [1] was “engage both integrin subunits”, the “soluble ligand binding, αMβ2 cells (in words)” value (αMβ2 on K562 cells) was “bound soluble Fg” and the “soluble ligand binding, αM cells (in words)” value (αM subunit on K562 cells) was “bound soluble Fg”. For the same substance, the “soluble ligand binding, β2 cells (in words)” value (β2 subunit on K562 cells) was “bound soluble Fg”, the “K562 early/late apoptosis (% annexin V+ cells), mock” value [6] was 72 ± 13% and the “Bax cleavage product, αMβ2 cells” value (Bax [7]) was “not detected”. For the same substance, the “caspase-3 cleavage product, αMβ2 cells” value (caspase-3 [8]) was “not detected”, the “caspase-8 cleavage product, αMβ2 cells” value (caspase-8 [9]) was “not detected” and the “Akt phosphorylation, αM, β2 and mock cells” value (Akt [10]) was “not in K562 cells expressing the individual αM or β2 subunits (Fig. 6A) or mock-transfected cells”. The “Akt phosphorylation, αMβ2 cells” value (Akt [10]) was “robust Akt phosphorylation”, the “ERK1/2 activation, αM cells” value (ERK1/2 [11]) was “strongly induced” and the “ERK1/2 activation, αMβ2 cells” value (ERK1/2 [11]) was “strongly induced”. The “ERK1/2 phosphorylation, mock and β2 cells” value (ERK1/2 [11]) was “poorly induced” and the “effect on PMN apoptosis” value (PMN) was “delay PMN apoptosis”.
For methyl-β-cyclodextrin [MβCD], the “ligand binding, inhibitor, no ligand (background)” value (αMβ2 on PMN) was 3.09 ± 0.4 MFI, the “PMN early/late apoptosis (% annexin V+ cells), inhibitor + Fg” value (human PMNs; clustering inhibitor + Fg 1 μM, 37 °C, mean ± SEM, n = 5) was 59.3 ± 15% and the “PMN early/late apoptosis (% annexin V+ cells), inhibitor + P1” value (human PMNs; clustering inhibitor + P1 100 μM, 37 °C, mean ± SEM, n = 5) was 66.3 ± 18%. For the same substance, the “PMN early/late apoptosis (% annexin V+ cells), inhibitor + P2-C” value (human PMNs; clustering inhibitor + P2-C 100 μM, 37 °C, mean ± SEM, n = 5) was 75.6 ± 17% and the “PMN early/late apoptosis (% annexin V+ cells), inhibitor + Plg” value (human PMNs; clustering inhibitor + Plg 1 μM, 37 °C, mean ± SEM, n = 5) was 75.0 ± 13%.
